OX1R antag-1 – antagonists of human orexin 1 receptor (OX1R) | OX1R-expressing cells, FRET antagonist read-out | inhibition, % at 6.6 µM | 330,000 tested, 1.8% active | Orexin/Hypocretin receptor type 1 (Homo sapiens), O43613 | AID 485270, 2010; in the data active means inhibition mostly above about 38%, no sharp cut-off; inactive means mostly below about 40%
Target sequence (O43613 whole entry, looked up): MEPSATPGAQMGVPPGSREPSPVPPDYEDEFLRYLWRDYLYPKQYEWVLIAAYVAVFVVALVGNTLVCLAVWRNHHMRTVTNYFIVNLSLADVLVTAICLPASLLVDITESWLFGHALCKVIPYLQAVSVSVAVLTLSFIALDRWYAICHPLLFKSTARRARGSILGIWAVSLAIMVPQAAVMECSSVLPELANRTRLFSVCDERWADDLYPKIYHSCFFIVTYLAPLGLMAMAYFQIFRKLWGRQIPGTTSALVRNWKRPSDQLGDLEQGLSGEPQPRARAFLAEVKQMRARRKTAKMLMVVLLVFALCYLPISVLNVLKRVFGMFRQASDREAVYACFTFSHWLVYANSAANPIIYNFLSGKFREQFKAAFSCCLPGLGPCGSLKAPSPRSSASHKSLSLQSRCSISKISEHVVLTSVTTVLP
CHO parental Ca – ATP-evoked calcium signal inhibitors, parental CHO, primary screen, counter-screen for OX1R antagonist project, cell-based, fluorescence, Fluo-8 calcium dye | inhibition, % at 5.6 µM | parental CHO-K1, ATP-induced calcium, Fluo-8 fluorescence | AID 463079, 2010 | 330,000 tested, 0.63% active;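 active means inhibition above that plate's mean sample inhibition plus 3 SD, cut at about 26% in these data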
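test system = CHO parental line | reagent = ATP stimulus | measured by = intracellular calcium via Fluo-8 no-wash fluorescent dye | control set = ATP and no-ATP DMSO wells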
CHO-K1 Ca antag – counter-screen for M1 antagonists: effect in parental CHO-K1 cells; ATP-induced calcium, Fluo-8 fluorescence; inhibition, % at 3 µM; 360,000 tested, 0.6% active; AID 602250;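 active means inhibition above a per-plate cutoff, the plate's mean sample inhibition plus 3 SD, cut at about 24% in these data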
M1 PAM parental – nonselective calcium activators in parental CHO-K1 cells, primary screen, counter-screen for M1 PAM project, cell-based, Fluo-8 calcium fluorescence, full deck, 1536-well | activation, % at 3 µM | 360,000 tested, 0.02% active | ATP EC20; 0% at ATP EC20, 100% at ATP max | AID 602247, 2012;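 active means activation above the run cutoff, the mean activation of all test compounds plus 3 SD, cut at about 40% in these data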;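 further: peak over basal fluorescence ratio in a 140 s read after ATP addition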
OX1R antag-2 – OX1R (HCRTR1) antagonists, primary screen, fluorescence, CHO/OX1R cells, Fluo-8 calcium, orexin A | Fluo-8 calcium fluorescence | Orexin/Hypocretin receptor type 1 (Homo sapiens), O43613 | 330,000 tested, 0.43% active | inhibition, % at 5 µM | AID 434989, 2010;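 active means inhibition above its plate's threshold, mean inhibition of all tested compounds on the plate plus 3 SD, cut at about 37% in these data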
M1 ag parental – counter-screen for M1 agonists: effect in parental CHO-K1 cells; Fluo-8 calcium fluorescence; scaled to maximal ATP response, vehicle zero; activation, % at 3 µM; 360,000 tested, 0.48% active; in the data active means activation above about 15%;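 further: untransfected CHO-K1 host cells lacking M1 receptor as counterscreen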
Hits are given with their value; n = inactive; x = no result given. Rows were chosen to be rich in hits. Some 2.9% of all compounds tested hit in one or more screens of this group.

SMILES | OX1R antag-1 | CHO parental Ca | CHO-K1 Ca antag | M1 PAM parental | OX1R antag-2 | M1 ag parental
Cc1cc(/C=C2\C(=N)N3C(SCc4ccccc4)=NSC3=NC2=O)c(C)n1Cc1ccccc1 | n | n | n | n | n | n
Cc1csc(NC(=O)CSc2ccc([N+](=O)[O-])cn2)n1 | n | n | n | n | n | 16
Nc1ccc2cc3[nH]c4cc(N)ccc4c3nc2c1 | x | x | 56.8 | n | x | 33.2
NC1=NC[C@H](c2ccccc2)N1CC1CCCCC1 | n | n | n | n | n | n
Cc1ccc(Nc2ncnc3c2cnn3C)cc1 | n | n | n | n | n | n
Cc1ccc(S(=O)(=O)N2CCN(C(=O)c3ccc(-n4cncn4)c([N+](=O)[O-])c3)CC2)c(C)c1 | x | x | n | n | x | n
Cc1ccc(N/N=C(\C#N)C(N)=S)cc1C | n | n | n | n | n | 15.6
Cc1cccc(Cn2cc(SCC(=O)Nc3nccs3)c3ccccc32)c1 | 34 | n | n | n | n | n
Cc1c(C(=O)N2CC3(CC(c4cccc(NC(=O)[C@H]5CCC(=O)N5)c4)=NO3)C[C@@H]2C(N)=O)cc([N+](=O)[O-])cc1[N+](=O)[O-] (some centres undefined) | n | n | n | n | n | n
COc1ccc(Cl)cc1NC(=O)COC(=O)c1c(-c2ccccc2)noc1C | n | n | n | n | n | n
O=S(=O)(c1ccc(Cl)cc1)N1CCN(C(=S)Nc2ccccc2F)CC1 | n | n | n | n | n | 17.1
Cn1ccnc1C(=O)c1ccc(NN)c([N+](=O)[O-])c1 | 53 | n | n | n | n | n
Cc1ccccc1C(=O)Nc1cccc(C(=O)Nc2ccccc2C(=O)O)c1 | n | n | 26.3 | n | n | n
CCC(C)NS(=O)(=O)c1ccc(NC(=O)c2cccs2)cc1 (centres undefined) | n | n | n | n | n | n
Cc1ccc(CNC(=O)C2CCCN(c3cnccn3)C2)cc1 (centres undefined) | n | n | n | n | n | n
COc1ccc(C(=O)c2cn[nH]c2-c2cc(Cl)ccc2O)cc1 | n | n | 24 | n | n | n
O=C(COCc1cc(-c2ccc3c(c2)OCO3)on1)N1CCN(c2ccccc2)CC1 | n | n | n | n | n | n
Cc1cccc(-c2nnc3n2N=C(c2ccccc2)CS3)c1 | n | n | n | n | n | n
CCc1cccc(NS(=O)(=O)c2csc(C(N)=O)c2)c1 | n | n | n | n | n | 16
CC(=O)c1ccc(NC(=O)CNC2CCCCC2)cc1 | n | n | n | n | n | 20
O=C(c1ccc(Cn2c(=S)[nH]c3ccccc3c2=O)cc1)N1CCN(c2ccccn2)CC1 | n | n | n | n | n | n
COc1ccc(N2CCN(c3ccc(C(N)=O)cc3[N+](=O)[O-])CC2)cc1 | n | n | n | n | n | n
COc1cccc(-c2nn(C)c3sc(C(=O)NCc4ccc(C)o4)cc23)c1 | 71.7 | n | n | n | n | n
CN(C)c1ccc(/C=C/C(=O)c2ccc3c(c2)OCO3)cc1 | n | 47.7 | n | n | 112.5 | 45.9
COc1ccc(S(=O)(=O)N2CCN(c3ccc(F)cc3)CC2)cc1C(=O)N1CCOCC1 | n | n | n | n | n | n
Cn1c(SCC(=O)N/N=C/c2cc([N+](=O)[O-])ccc2O)nnc1-c1ccccc1 | n | n | n | n | n | n
Cc1cc(C)c(C(=O)c2ccc(C(=O)N3CCCCC3)cc2)c(C)c1 | n | n | n | n | n | 28.4
Cc1c(OCC(=O)NCCN2CCOCC2)ccc2c1oc(=O)c1ccccc12 | n | n | n | n | n | 17
CCOc1ccc(-c2c(C(=O)N/N=C/c3c[nH]c4ccccc34)nnn2-c2nonc2N)cc1 | n | n | 25 | n | n | n

Screening data: PubChem BioAssay, The Scripps Research Institute Molecular Screening Center
